An excerpt weighted towards active compounds, which were near 6.8% of everything screened.
HSF1 inhib: HSF1 inhibition | activity change, negative = inhibition, % at 7.5 µM (by protocol) | NIH3T3-HGL HSE-luciferase, MG132-induced, luminescence 8 h; stronger effect = lower value | 300,000 compounds, 0.77% hits;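 active = more than half of replicate wells show activity change below -50%, luminescence cut by over half; inconclusive = some wells, but at most half, below -50%; inactive = no replicate well below -50%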;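 also: luciferase reports HSF-1 transcriptional activity via heat shock element; 0% = median of DMSO wells and -100% = zero luminescence signal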
PHOSPHO1 block: blocks human PHOSPHO1 phosphatase activity. Q8TCT1. recombinant PHOSPHO1, absorbance phosphatase assay. inhibition, % at 13.3 µM. 290,000 compounds, 1.1% hits. AID 1565; in the data active = inhibition above about 60%
Target sequence (Q8TCT1 whole entry, looked up): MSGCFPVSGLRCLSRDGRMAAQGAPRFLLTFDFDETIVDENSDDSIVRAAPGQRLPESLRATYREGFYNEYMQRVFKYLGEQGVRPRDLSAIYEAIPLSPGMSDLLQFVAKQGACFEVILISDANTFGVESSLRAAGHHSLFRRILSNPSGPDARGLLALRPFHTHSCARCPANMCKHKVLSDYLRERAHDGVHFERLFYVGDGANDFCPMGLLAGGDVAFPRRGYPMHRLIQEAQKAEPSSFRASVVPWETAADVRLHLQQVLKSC
ALR inh: inhibitors of human sulfhydryl oxidase ALR | P55789 | purified ALR, DTT oxidation, H2O2 HRP-luminol luminescence | inhibition, % (concentration not given with the values) | 290,000 compounds, 3.8% hits | AID 485317;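 active = mean replicate inhibition above about 79%, with every replicate also reaching it, limit read from the data; inconclusive = only one of the two criteria met; inactive = mean below limit and not every replicate reaching it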
Target sequence (P55789 whole entry, looked up): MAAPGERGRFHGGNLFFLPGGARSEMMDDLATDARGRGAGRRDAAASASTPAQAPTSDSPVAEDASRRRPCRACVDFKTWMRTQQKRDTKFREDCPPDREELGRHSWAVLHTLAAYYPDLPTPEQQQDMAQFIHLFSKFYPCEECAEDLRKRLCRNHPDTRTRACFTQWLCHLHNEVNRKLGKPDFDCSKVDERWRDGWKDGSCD
HSF-1 act: increases HSF-1 driven luciferase reporter signal; NIH3T3-HGL HSF-1 luciferase reporter, MG132, 8 h; 100% = twice DMSO control signal; activation, % at 9 µM; 300,000 compounds, 1.7% hits;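 active = mean replicate activation of at least 50% with a set share of replicates each reaching 50%; inconclusive = only one of those two conditions met; inactive = mean below 50% and too few replicates reaching it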;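 also: 0% = median of the neutral control wells and 100% = twice that signal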
AI-2 QS mod: modulators of Vibrio harveyi AI-2 quorum sensing system; Vibrio harveyi JMH597 AI-2 luminescence/OD600 ratio, 9 h; stronger effect = lower value; strain lacks LuxN and CqsS sensors; 0 = neutral-control median; activity change, % at 7.5 µM; 300,000 compounds, 0.4% hits; AID 2094; in the data active = activity change below about -75%, passing the limit was not always enough; inconclusive = no clear call, values can overlap the other calls;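 also: luminescence divided by OD600 gain over 9 h not by final OD600 alone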
core dimer inh: HCV core protein dimerization inhibition. TR-FRET GST/Flag-core106 dimerization, 1536-well. inhibition, % at 5 µM. 300,000 compounds, 0.33% hits;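 active = inhibition above the mean of all tested compounds plus 3 SD, set per screening campaign, cut at about 45% in these data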
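Material: GST/Flag-tagged HCV core106 proteins. Incubation: 4 h, 22.5 °C incubation. Read-out basis: inhibition (%) from 671 over 617 nm ratio. Measured by: TR-FRET, excitation 340 nm, emission 617 and 671 nm.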
Active calls of the source: *; ? = inconclusive; . = not tested or not shown.

SMILES | HSF1 inhib | PHOSPHO1 block | ALR inh | HSF-1 act | AI-2 QS mod | core dimer inh
O=C(CN1CC(=O)Oc2ccccc21)OCC(=O)c1cccc(Br)c1 | 31 | -7 | -13 | 53* | 32 | 16
Cc1cc(C(=O)OCC(=O)c2cccc([N+](=O)[O-])c2)c2cccc(C)c2n1 | 10 | 11 | -3 | 5 | 0 | 88*
O=c1cc(-c2cccc(Cl)c2)oc2cccc(O)c12 | -1 | -23 | 0 | -14 | -7 | 10
Cc1ccc(NC(=O)CCN2C(=O)C3CCCCC3C2=O)cc1[N+](=O)[O-] (stereo not drawn) | -53* | . | 1 | -63 | 46 | 1
CC(C)c1ccc(NC2CCCN(C(=O)c3cscn3)C2)cc1 (stereo not drawn) | 10 | 17 | 99* | 2 | 7 | .
COc1ccc(N2CCN(S(=O)(=O)CCNC(=O)c3ccc(Br)o3)CC2)cc1 | -7 | 65* | 46 | 7 | 19 | -3
CCOc1ccccc1C1C(C#N)=C(N)Oc2cc(N)ccc21 (stereo not drawn) | 3 | -3 | 98* | 28 | -25 | -1
COc1cc(C(=S)N2CCN(c3ccccc3Cl)CC2)cc(O)c1O | 9 | -90 | 99* | -1 | -1 | 14
O=C(Nc1ccc(CN2CCOCC2)cc1)c1cc2ccccn2n1 | -36 | -1 | 85* | -45 | 13 | -17
COc1ccc(-c2cc(CS(=O)(=O)c3ccccc3)on2)cc1 | 19 | -39 | -3 | 64* | 9 | 3
COc1ccccc1OCCNC(=O)c1ccc(S(=O)(=O)N(C)C)cc1 | 0 | 21 | -5 | 12 | -6 | -1
CCOc1ccc(CC(=O)Nc2sc(Cc3ccccc3)cc2C(N)=O)cc1OCC | -1 | 97* | -13 | 6 | 15 | 4
CCc1ccc(NC(=O)C2C3CCC(O3)C2C(=O)O)cc1 (stereo not drawn) | -70* | 8 | -5 | -74 | 10 | -9
CCc1noc(C)c1C(=O)Nc1ccccc1C(C)(C)C | -9 | 21 | 2 | 13 | 4 | -3
O=C(Nc1cccc(-c2ccc(N3CCCCC3)nn2)c1)C(F)(F)F | ? | 15 | 92* | -54 | 35 | -3
CCCCN(CC)c1nc(N)c2c(N)nc(OCC)cc2c1C#N | 22 | -13 | -1 | 57* | 22 | -5
CCc1ccc(-c2nc(CSCC(=O)N3CCN(c4ccccn4)CC3)c(C)o2)cc1 | -24 | 24 | 85* | -34 | 17 | 0
COc1cccc2cc(C(=O)NCc3ccco3)c(=Nc3ccc(C(=O)O)cc3)oc12 | -63* | 6 | 51 | -69 | 3 | -1
O=C(Nc1nnc(Cc2ccccc2)s1)c1ccco1 | 8 | 5 | -10 | 39 | -68 | -2
O=C(c1cccc(C(F)(F)F)c1)C1CCCN(C(=O)/C=C/c2cnc[nH]2)C1 (stereo not drawn) | 3 | 8 | -2 | 23 | 6 | .
CCOC(=O)N1CCC(n2c(SCC(=O)NCCc3ccc(S(N)(=O)=O)cc3)nc3ccccc3c2=O)CC1 | 2 | 1 | 19 | 4 | 21 | -3
O=C(Nc1cc2c(oc1=O)CCCC2=O)c1cccc(Cl)c1 | 1 | 65* | -12 | 5 | 29 | 2
O=C(O)c1ccc(O)cc1O | . | . | -19 | . | . | .
CCn1c(-c2ccc(F)cc2)cnc1SCC(=O)N1CCc2ccccc21 | 41 | -11 | -5 | 70* | 2 | 7
CCOC(=O)N1CCN(c2c(NCCCN(CC)CC)c(=O)c2=O)CC1 | -2 | -11 | -20 | -6 | 6 | 2
SMILES | HSF1 inhib | PHOSPHO1 block | ALR inh | HSF-1 act | AI-2 QS mod | core dimer inh
CN(CC(=O)Nc1ccccc1Br)C(=O)CN1CCN(Cc2ccc(Cl)cc2)CC1 | . | . | 2 | . | . | .
Cc1oc(-c2ccc(Cl)cc2)nc1CS(=O)CC(=O)NCCN1CCCCCC1 (stereo not drawn) | -6 | 28 | 99* | 6 | 8 | -4
Cn1c(=O)[nH]c(=O)c2c1nc(N1CCOCC1)n2CC(O)COc1ccccc1 (stereo not drawn) | -2 | 21 | -2 | 2 | 31 | -4
CCOc1ccc(NC(=O)CSc2nc3ccsc3c(=O)n2CCC(=O)O)cc1 | -2 | -25 | 95* | 5 | 19 | 4
CC(C)C[C@H](NC(=O)N1CCCCCC1)C(=O)O | -51* | 20 | -5 | -63 | 21 | -4
COCc1ccc(-c2c(-c3cc(OC)cc(OC)c3)oc(=O)c3cc(OC)c(OC)cc23)cc1 | . | . | -22 | . | . | .
Cc1nc(SCc2nc3ccc(C(F)(F)F)cc3[nH]2)c2oc3ccccc3c2n1 | . | . | -3 | . | . | .
CC(C)C(C)NC(=O)COC(=O)c1cccc(C(=O)OCC(=O)NC(C)C(C)C)n1 (stereo not drawn) | 2 | 20 | 0 | -7 | 25 | -5
Nc1nonc1N/N=C/c1c(O)ccc2ccccc12 | 26 | 37 | -22 | 62* | 18 | -20
Nc1ccccc1-c1nnc(SCc2ccccc2Cl)[nH]c1=O | 25 | 12 | 31 | 26 | 10 | 1
Cc1ccc(C(=O)OCC(=O)Nc2c(Cl)cc(S(N)(=O)=O)cc2Cl)o1 | 2 | 20 | -6 | -1 | 11 | -1
O=C(c1ccc2c(c1)OCCO2)N1CCN(c2ncc(C(F)(F)F)cc2Cl)CC1 | 1 | . | . | 2 | -3 | 0
CCN(CC)c1ccc(NC(=O)COC(=O)CCC(=O)c2ccc(F)cc2)cc1 | -11 | 85* | 46 | -28 | 15 | -21
Cc1nc2ccc(NC(=O)c3sccc3C)cc2s1 | 30 | 25 | -5 | 61* | 21 | -2
CCOC(=O)N1CCC(NC(=O)c2sc3nc4n(c(=O)c3c2C)CCCC4)CC1 | 4 | 21 | -2 | 18 | -6 | -4
CCOC(=O)c1c(C)[nH]c(C)c1S(=O)(=O)N1CCN(c2cccc(C)c2)C(C)C1 (stereo not drawn) | 40 | 7 | 60 | 87* | 23 | 7
COC(=O)C1N2C(=O)[C@@H](NC(=O)COc3ccccc3)[C@H]2SC1(C)C (stereo partly drawn) | 0 | . | 6 | -6 | 22 | -1
OC1CCCN(Cc2ccccc2)C1 (stereo not drawn) | -4 | 9 | -2 | -1 | 23 | -3
COc1ccc(OC(=O)COc2ccc(Cl)cc2)cc1 | -2 | 34 | 12 | -5 | 15 | 11
COc1cc(/C=N/NC(=O)CCN2CCCCC2)ccc1O | -9 | 24 | 99* | -1 | 7 | -6
COc1ccc(C(=O)NCC(=O)N2CCN(c3ccc(F)cc3)CC2)cc1 | 0 | 32 | -3 | -4 | 13 | -2
O=C(Cn1c(=O)n(Cc2ccco2)c(=O)c2c3c(sc21)CCCC3)Nc1ccccc1 | 3 | 17 | 4 | -7 | 24 | 48*
CN(CCCNC(=O)C1CCC(=O)N1Cc1ccccc1Cl)c1ccccc1 (stereo not drawn) | 5 | 27 | 98* | -3 | 32 | -1
Cc1cc(NC(=O)Cn2cnc3sc(C)c(-c4ccccc4)c3c2=O)no1 | 120 | -8 | . | 185* | 0 | .
